Experimental data from ChEMBL document CHEMBL3217724, “Synthesis and evaluation of a series of benzothiophene acrylonitrile analogs as anticancer agents” (Medchemcomm, 2013).
The source made the active and inactive calls. No cut-off for these calls is given here.

What was measured:
[1] = Growth inhibition of human OVCAR8 cells; type: functional; conditions: OVCAR-8
Summary of the method: (§1)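 NCI 60-human-cancer-cell-line panel, five-dose screen after a preliminary screen. GI50 is the molar concentration giving 50% growth inhibition.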

[2] = Growth inhibition of human OVCAR4 cells; type: functional; conditions: OVCAR-4; summary of the method: as §1
IGROV-1 = assay: Growth inhibition of human IGROV1 cells; type: functional; summary of the method: as §1
[3] = Growth inhibition of human OVCAR3 cells; type: functional; conditions: OVCAR-3; summary of the method: as §1
[4] = Growth inhibition of human UACC257 cells; type: functional; conditions: UACC-257
Summary of the method: (§2)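 NCI 60-cell-line panel, five-dose screen; GI50 is the molar concentration giving 50% growth inhibition.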

[5] = Growth inhibition of human UACC62 cells; type: functional; conditions: UACC-62; summary of the method: as §2
SK-MEL-5 = assay: Growth inhibition of human SK-MEL-5 cells; type: functional; summary of the method: as §1
SK-MEL-2 = assay: Growth inhibition of human SK-MEL-2 cells; type: functional; summary of the method: as §1
SK-MEL-28 = assay: Growth inhibition of human SK-MEL-28 cells; type: functional; summary of the method: as §1
M14 = assay: Growth inhibition of human M14 cells; type: functional; summary of the method: as §1
MDA-MB-435 = assay: Growth inhibition of human MDA-MB-435 cells; type: functional; summary of the method: as §1
Malme-3M = assay: Growth inhibition of human MALME-3M cells; type: functional; summary of the method: as §1
U-251 = assay: Growth inhibition of human U251 cells; type: functional; summary of the method: as §2
[6] = Growth inhibition of human LOXIMVI cells; type: functional; conditions: LOX IMVI; summary of the method: as §1
SNB-75 = assay: Growth inhibition of human SNB75 cells; type: functional; summary of the method: as §2
SNB-19 = assay: Growth inhibition of human SNB19 cells; type: functional; summary of the method: as §2
[7] = Growth inhibition of human SF539 cells; type: functional; conditions: SF-539; summary of the method: as §1
SW-620 = assay: Growth inhibition of human SW620 cells; type: functional; summary of the method: as §2
SF-268 = assay: Growth inhibition of human SF268 cells; type: functional; summary of the method: as §1
HT-29 = assay: Growth inhibition of human HT-29 cells; type: functional; summary of the method: as §1
KM12 = assay: Growth inhibition of human KM12 cells; type: functional; summary of the method: as §1
[8] = Growth inhibition of human HCT15 cells; type: functional; conditions: HCT-15; summary of the method: as §1
[9] = Growth inhibition of human HCC2998 cells; type: functional; conditions: HCC 2998; summary of the method: as §1
HCT-116 = assay: Growth inhibition of human HCT116 cells; type: functional; summary of the method: as §1
COLO 205 = assay: Growth inhibition of human COLO205 cells; type: functional; summary of the method: as §1
NCI-H460 = assay: Growth inhibition of human NCI-H460 cells; type: functional; summary of the method: as §1
NCI-H322M = assay: Growth inhibition of human NCI-H322M cells; type: functional; summary of the method: as §1
NCI-H226 = assay: Growth inhibition of human NCI-H226 cells; type: functional; summary of the method: as §1
NCI-H23 = assay: Growth inhibition of human NCI-H23 cells; type: functional; summary of the method: as §1
[10] = Growth inhibition of human HOP92 cells; type: functional; conditions: HOP-92; summary of the method: as §1
HOP-62 = assay: Growth inhibition of human HOP62 cells; type: functional; summary of the method: as §1
SR = assay: Growth inhibition of human SR cells; type: functional; summary of the method: as §2
A549 = assay: Growth inhibition of human A549 cells; type: functional; summary of the method: as §1
RPMI-8226 = assay: Growth inhibition of human RPMI8226 cells; type: functional; summary of the method: as §1
K562 = assay: Growth inhibition of human K562 cells; type: functional; summary of the method: as §1
[11] = Growth inhibition of human MOLT4 cells; type: functional; conditions: MOLT-4; summary of the method: as §1
HL-60(TB) = assay: Growth inhibition of human HL-60(TB) cells; type: functional; summary of the method: as §1
CCRF-CEM = assay: Growth inhibition of human CCRF-CEM cells; type: functional; summary of the method: as §1
MDA-MB-468 = assay: Growth inhibition of human MDA-MB-468 cells; type: functional; summary of the method: as §1
T47D = assay: Growth inhibition of human T47D cells; type: functional; summary of the method: as §2
[12] = Growth inhibition of human Hs578T cells; type: functional; conditions: Hs-578T; summary of the method: as §1
[13] = Growth inhibition of human BT549 cells; type: functional; conditions: BT-549; summary of the method: as §1
MDA-MB-231 = assay: Growth inhibition of human MDA-MB-231 cells; type: functional; summary of the method: as §1
DU-145 = assay: Growth inhibition of human DU145 cells; type: functional; summary of the method: as §1
MCF7 = assay: Growth inhibition of human MCF7 cells; type: functional; summary of the method: as §1
[14] = Growth inhibition of human UO31 cells; type: functional; conditions: UO-31; summary of the method: as §2
PC-3 [15] = assay: Growth inhibition of human PC3 cells; type: functional; summary of the method: as §1
TK-10 = assay: Growth inhibition of human TK10 cells; type: functional; summary of the method: as §2
[16] = Growth inhibition of human RXF393 cells; type: functional; conditions: RXF 393; summary of the method: as §1
SN12C = assay: Growth inhibition of human SN12C cells; type: functional; summary of the method: as §2
ACHN = assay: Growth inhibition of human ACHN cells; type: functional; summary of the method: as §1
CAKI-1 = assay: Growth inhibition of human Caki1 cells; type: functional; summary of the method: as §1
A498 = assay: Growth inhibition of human A498 cells; type: functional; summary of the method: as §1
SK-OV-3 = assay: Growth inhibition of human SKOV3 cells; type: functional; summary of the method: as §2
786-0 = assay: Growth inhibition of human 786-0 cells; type: functional; summary of the method: as §1
[17] = Growth inhibition of human NCI-ADR-RES cells; type: functional; summary of the method: as §1
[18] = Growth inhibition of human OVCAR5 cells; type: functional; conditions: OVCAR-5; summary of the method: as §1
PC-3 [19] = assay: Induction of beta tubulin stabilization in human PC3 cells at 10 nM after 24 hrs by DAPI-staining based immunofluorescence assay; type: cell-based
Summary of the method: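 PC3 cells were treated for 24 hours with the test agent at 1, 10 or 100 nM, or with 10 nM docetaxel or vinblastine as stabilizing and destabilizing references. Cells were immunostained for beta-tubulin (green) with DAPI nuclear counterstain (blue) and the microtubule staining pattern imaged.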

LLC-PK1 [20] = assay: Resistance factor, ratio of GI50 for pig LLC-PK1 cells expressing MDR1 to GI50 for pig LLC-PK1 cells; set-up: species or system Sus scrofa
Summary of the method: (§3)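 Porcine epithelial L-MDR1 (P-gp expressing) cells and their non-expressing parent line were exposed to compound for 72 h. Viability was read with AlamarBlue dye and GI50 derived. P-gp expression was verified by Western blot with β-actin as loading control. The resistance ratio compares GI50 in MDR1 versus parent cells.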

LLC-PK1 [21] = assay: Growth inhibition of pig LLC-PK1 cells expressing MDR1 by Alamar Blue assay; type: functional; conditions: Sus scrofa; summary of the method: as §3
[22] = Growth inhibition of pig LLC-PK1 cells by Alamar Blue assay; type: cell-based, Sus scrofa
Summary of the method: (§4)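 Cell viability was read with AlamarBlue dye in 96-well format and GI50 values derived, to assess P-gp effects. Cells were P-gp-expressing NCI/ADR-Res ovarian cancer cells and L-MDR1 porcine epithelial cells, each with its non-expressing parent line. P-gp expression was confirmed by Western blot with β-actin as loading control. Resistance is the GI50 in the P-gp line over the GI50 in the parent line.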

OVCAR-8 = assay: Resistance factor, ratio of GI50 for P-gp expressing NCI-ADR-RES cells to GI50 for human OVCAR8 cells; type: functional; summary of the method: as §4
[23] = Growth inhibition of P-gp expressing human NCI-ADR-RES cells by Alamar Blue assay; type: functional
Summary of the method: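 72-h cytotoxicity in 96-well plates with AlamarBlue viability dye, giving GI50. Line 1 uses docetaxel-resistant PC3 prostate cells (PC3-DR), and line 2 uses NCI/ADR-Res ovarian cells. P-gp expression in both was confirmed by Western blot, with β-actin as the loading control.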

[24] = Growth inhibition of human OVCAR8 cells by Alamar Blue assay; type: functional; conditions: OVCAR-8; summary of the method: as §4
PC-3 [25] = assay: Resistance factor, ratio of GI50 for P-gp expressing docetaxel-resistant human PC3 cells to GI50 for human PC3 cells; type: functional
Summary of the method: (§5)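 PC3 prostate cancer cells and docetaxel-resistant PC3-DR cells were exposed to drug for 72 hours in 96-well format. Viability was read with AlamarBlue dye and GI50 derived. Resistance is the GI50 in PC3-DR over the GI50 in parental PC3.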

PC-3 [26] = assay: Growth inhibition of human PC3 cells after 72 hrs by Alamar Blue assay; type: functional; conditions: PC-3, 72 h; summary of the method: as §5
PC-3 [27] = assay: cells; conditions: Homo sapiens, PC-3, 72 h

COc1cc(/C(C#N)=C\c2cc3ccccc3s2)cc(OC)c1OC
GI50 [1]: < 10 nM
GI50 [2]: < 10 nM
GI50 (IGROV-1): < 10 nM
GI50 [3]: < 10 nM
GI50 [4]: > 100 nM
GI50 [5]: < 10 nM
GI50 (SK-MEL-5): < 10 nM
GI50 (SK-MEL-2): < 10 nM
GI50 (SK-MEL-28): < 10 nM
GI50 (M14): < 10 nM
GI50 (MDA-MB-435): < 10 nM
GI50 (Malme-3M): < 10 nM
GI50 (U-251): < 10 nM
GI50 [6]: < 10 nM
GI50 (SNB-75): < 10 nM
GI50 (SNB-19): 39.1 nM
GI50 [7]: < 10 nM
GI50 (SW-620): < 10 nM
GI50 (SF-268): < 10 nM
GI50 (HT-29): < 10 nM
GI50 (KM12): < 10 nM
GI50 [8]: < 10 nM
GI50 [9]: 19.2 nM
GI50 (HCT-116): < 10 nM
GI50 (COLO 205): < 10 nM
GI50 (NCI-H460): < 10 nM
GI50 (NCI-H322M): 18.3 nM
GI50 (NCI-H226): 17.9 nM
GI50 (NCI-H23): < 10 nM
GI50 [10]: < 10 nM
GI50 (HOP-62): < 10 nM
GI50 (SR): < 10 nM
GI50 (A549): < 10 nM
GI50 (RPMI-8226): < 10 nM
GI50 (K562): < 10 nM
GI50 [11]: < 10 nM
GI50 (HL-60(TB)): < 10 nM
GI50 (CCRF-CEM): < 10 nM
GI50 (MDA-MB-468): < 10 nM
GI50 (T47D): > 100 nM
GI50 [12]: < 10 nM
GI50 [13]: < 10 nM
GI50 (MDA-MB-231): < 10 nM
GI50 (DU-145): < 10 nM
GI50 (MCF7): < 10 nM
GI50 [14]: < 10 nM
GI50 (PC-3 [15]): < 10 nM
GI50 (TK-10): > 100 nM
GI50 [16]: < 10 nM
GI50 (SN12C): < 10 nM
GI50 (ACHN): < 10 nM
GI50 (CAKI-1): 37.8 nM
GI50 (A498): < 10 nM
GI50 (SK-OV-3): < 10 nM
GI50 (786-0): < 10 nM
GI50 [17]: < 10 nM
GI50 [18]: < 10 nM

CC(=O)O[C@@]12CO[C@@H]1C[C@H](O)[C@@]1(C)C(=O)[C@H](O)C3=C(C)[C@@H](OC(=O)[C@H](O)[C@@H](NC(=O)OC(C)(C)C)c4ccccc4)C[C@@](O)([C@@H](OC(=O)c4ccccc4)[C@H]21)C3(C)C.O.O.O [DOCETAXEL]
Activity (PC-3 [19]): Active
RatioGI50 (LLC-PK1 [20]): 627
GI50 (LLC-PK1 [21]): 107 nM
GI50 [22]: 0.17 nM
RatioGI50 (OVCAR-8): 392
GI50 [23]: 196 nM
GI50 [24]: 0.5 nM
RatioGI50 (PC-3 [25]): 22
GI50 (PC-3 [26]): 2.5 nM
GI50 (PC-3 [27]): 54 nM
